Data set [1] deals with T1, CYP2C9 (Homo sapiens, UniProt P11712). The data set is described as follows: Inhibition of CYP2C9 at 10 uM. Type of data set: ADME. Put shortly:
(§1)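 Compounds were tested at 10 µM in duplicate in a spectrofluorometric assay, with 0.25% final methanol and 0.25% final acetonitrile. Fluorescence at t = 0 was subtracted from fluorescence after incubation. Signal was compared with solvent-vehicle controls, and percent of control activity was reported as percent inhibition.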

The target in data set [2] is T2, CYP3A4 (Homo sapiens, UniProt P08684). In words: Inhibition of CYP3A4 at 10 uM. Type of data set: ADME. The method, boiled down:
as §1

A short description of data set [3]: Displacement of [125I]angiotensin 2 from AT1 receptor in rat liver membrane after 2 hrs by gamma counting. The data set is classed as cell membranes. Put shortly: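 Rat liver membranes (5 mg original tissue) were incubated with 0.03 nM [125I]Ang II and varied test-compound concentrations. Incubation was 2 h at 25 °C. Bound and free label were separated by filtration on PEI-soaked GF/B filters and bound label was gamma counted. Nonspecific binding was taken with 1 µM Ang II.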
(In general: Displacement assays read how much labelled ligand stays bound in the presence of the test substance.)

The target in the next data set is T3, CYP1A2 (Homo sapiens, UniProt P05177).
T3 sequence (P05177 whole entry): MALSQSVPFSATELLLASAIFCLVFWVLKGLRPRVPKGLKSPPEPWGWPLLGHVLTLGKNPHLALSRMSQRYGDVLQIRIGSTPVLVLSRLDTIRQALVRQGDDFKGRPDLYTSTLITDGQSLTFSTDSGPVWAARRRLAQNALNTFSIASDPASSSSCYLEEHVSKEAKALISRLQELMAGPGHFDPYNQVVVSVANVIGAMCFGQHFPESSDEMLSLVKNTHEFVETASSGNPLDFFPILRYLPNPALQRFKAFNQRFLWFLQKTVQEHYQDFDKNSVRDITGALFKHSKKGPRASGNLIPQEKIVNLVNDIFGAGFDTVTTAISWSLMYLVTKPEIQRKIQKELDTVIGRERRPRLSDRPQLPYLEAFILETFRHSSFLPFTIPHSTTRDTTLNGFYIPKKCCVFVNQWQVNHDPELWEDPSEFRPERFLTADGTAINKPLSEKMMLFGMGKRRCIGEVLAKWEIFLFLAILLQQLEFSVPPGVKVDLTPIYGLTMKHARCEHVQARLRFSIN
The data set is described as follows: Inhibition of human recombinant CYP1A2 at 10 uM by spectrofluorimetry. The data set is classed as ADME. The method, boiled down:
as §1

The target in the next data set is T4, CYP2B6 (Homo sapiens, UniProt P20813).
T4 sequence (P20813 whole entry): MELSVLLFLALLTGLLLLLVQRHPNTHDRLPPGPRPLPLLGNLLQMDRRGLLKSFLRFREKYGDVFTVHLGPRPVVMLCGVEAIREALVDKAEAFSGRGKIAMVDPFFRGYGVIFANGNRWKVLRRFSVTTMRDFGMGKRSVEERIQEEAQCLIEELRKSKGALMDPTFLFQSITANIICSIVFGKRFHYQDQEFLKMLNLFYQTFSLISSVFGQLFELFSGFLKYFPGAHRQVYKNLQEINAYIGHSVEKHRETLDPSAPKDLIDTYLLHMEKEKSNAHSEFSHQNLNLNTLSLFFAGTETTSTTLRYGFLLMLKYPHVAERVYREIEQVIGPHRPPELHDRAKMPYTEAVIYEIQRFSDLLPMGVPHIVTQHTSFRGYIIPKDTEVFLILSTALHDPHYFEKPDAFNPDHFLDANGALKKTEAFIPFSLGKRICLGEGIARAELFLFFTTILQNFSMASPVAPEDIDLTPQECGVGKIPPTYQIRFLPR
The data set is described as follows: Inhibition of human recombinant CYP2B6 at 10 uM by spectrofluorimetry. The data set is classed as ADME. Put shortly: as §1

Data set [4] deals with T1, CYP2C9. The data set is described as follows: Inhibition of human recombinant CYP2C9 at 10 uM by spectrofluorimetry. The data set is classed as ADME. The method, boiled down: as §1
For a further data set, the target named is CYP2C19 (Homo sapiens, UniProt P33261). The data set is described as follows: Inhibition of human recombinant CYP2C19 at 10 uM by spectrofluorimetry. The data set is classed as ADME. Put shortly: as §1
Data set [5] addresses T2, CYP3A4. The data set is described as follows: Inhibition of human recombinant CYP3A4 at 10 uM by spectrofluorimetry. Type of data set: ADME. Put shortly:
as §1

These results are taken from ChEMBL document CHEMBL1165972, “Selective angiotensin II AT(2) receptor agonists with reduced CYP 450 inhibition” (Bioorg Med Chem, 2010).

Usually inhibition stands for how much of the control response was suppressed. What is called Ki is a dissociation constant, usually derived from enzyme kinetics or from competition with a known ligand. Low values mean a stronger hold on the target, high ones a looser hold on the target.

T1 sequence (P11712 whole entry): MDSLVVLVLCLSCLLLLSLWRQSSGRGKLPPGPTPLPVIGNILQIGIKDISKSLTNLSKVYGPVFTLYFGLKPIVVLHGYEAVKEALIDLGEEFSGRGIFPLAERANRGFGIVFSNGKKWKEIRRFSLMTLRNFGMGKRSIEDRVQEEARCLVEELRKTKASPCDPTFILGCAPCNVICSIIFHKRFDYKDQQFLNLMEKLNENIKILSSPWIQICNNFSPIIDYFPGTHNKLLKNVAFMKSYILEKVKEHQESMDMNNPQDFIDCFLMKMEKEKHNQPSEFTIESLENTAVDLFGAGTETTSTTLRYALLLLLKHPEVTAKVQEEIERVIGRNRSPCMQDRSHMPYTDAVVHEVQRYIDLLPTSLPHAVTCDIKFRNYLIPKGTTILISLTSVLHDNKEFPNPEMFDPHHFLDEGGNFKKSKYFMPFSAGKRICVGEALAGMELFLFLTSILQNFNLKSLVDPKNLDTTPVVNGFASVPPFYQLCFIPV
T2 sequence (P08684 whole entry): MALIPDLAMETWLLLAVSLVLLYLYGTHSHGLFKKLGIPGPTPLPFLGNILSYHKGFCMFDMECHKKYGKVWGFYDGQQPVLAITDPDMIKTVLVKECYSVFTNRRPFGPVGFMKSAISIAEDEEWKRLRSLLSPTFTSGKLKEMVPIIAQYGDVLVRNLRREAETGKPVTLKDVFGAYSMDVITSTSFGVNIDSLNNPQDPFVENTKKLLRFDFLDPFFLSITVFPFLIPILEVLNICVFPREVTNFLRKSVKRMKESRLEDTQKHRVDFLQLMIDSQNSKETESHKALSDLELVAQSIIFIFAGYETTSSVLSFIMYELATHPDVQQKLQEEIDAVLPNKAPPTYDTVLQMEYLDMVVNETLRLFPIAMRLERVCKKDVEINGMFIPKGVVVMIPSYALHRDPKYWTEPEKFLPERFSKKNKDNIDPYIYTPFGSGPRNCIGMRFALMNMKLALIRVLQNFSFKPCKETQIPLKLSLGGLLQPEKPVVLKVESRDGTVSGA
Sequence of CYP2C19 (P33261 whole entry): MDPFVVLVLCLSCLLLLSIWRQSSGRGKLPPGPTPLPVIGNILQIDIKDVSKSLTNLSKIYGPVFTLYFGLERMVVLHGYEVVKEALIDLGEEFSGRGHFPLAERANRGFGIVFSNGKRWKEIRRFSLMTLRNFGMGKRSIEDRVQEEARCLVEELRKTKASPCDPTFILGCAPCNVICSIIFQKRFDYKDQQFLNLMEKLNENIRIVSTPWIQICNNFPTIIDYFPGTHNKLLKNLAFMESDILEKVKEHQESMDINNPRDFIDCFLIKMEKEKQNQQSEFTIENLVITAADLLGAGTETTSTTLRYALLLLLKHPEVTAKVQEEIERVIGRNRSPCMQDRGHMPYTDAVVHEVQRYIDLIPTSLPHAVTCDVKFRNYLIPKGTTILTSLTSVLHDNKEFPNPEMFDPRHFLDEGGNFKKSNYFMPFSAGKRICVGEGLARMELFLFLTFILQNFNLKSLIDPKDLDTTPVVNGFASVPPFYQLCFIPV

Consider `CCCCOC(=O)NS(=O)(=O)c1sc(CC(C)C)cc1-c1ccc(Cn2ccnc2)cc1` [BULOXIBUTID], for which the inhibition at 10 µM at CYP2C9 [1] was determined as 94%; against CYP3A4 [2], 82%; on CYP1A2, 63%; on CYP2B6, 40%; on CYP2C9 [4] it was 94%; at CYP2C19, 67%. Moreover, the inhibition at 10 µM on CYP3A4 [5] amounted to 82%. In addition, the inhibitory constant (Ki) in data set [3] was > 10 µM.
